Converted amounts (≈) assume the structure as drawn.
How the values were obtained:
Staphylococcus aureus [1] = assay: Antibacterial activity against Staphylococcus aureus; format: functional
Staphylococcus aureus [2] = assay: Antibacterial activity against methicillin-resistant Staphylococcus aureus SAU1009; format: functional
Method in brief: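 MIC against MRSA strain SAU1009.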

Staphylococcus aureus [3] = assay: Antibacterial activity against Staphylococcus aureus in po dosed mouse septicemia model; format: functional
Staphylococcus aureus [4] = assay: Antibacterial activity against Staphylococcus aureus UC9213; format: functional
[5] = target: T1, Amine oxidase [flavin-containing] A (Homo sapiens, UniProt P21397); assay: Inhibition of human recombinant MAO-A expressed in yeast after 1 hr by luciferin-based luminescence assay
T1 sequence (P21397 whole entry): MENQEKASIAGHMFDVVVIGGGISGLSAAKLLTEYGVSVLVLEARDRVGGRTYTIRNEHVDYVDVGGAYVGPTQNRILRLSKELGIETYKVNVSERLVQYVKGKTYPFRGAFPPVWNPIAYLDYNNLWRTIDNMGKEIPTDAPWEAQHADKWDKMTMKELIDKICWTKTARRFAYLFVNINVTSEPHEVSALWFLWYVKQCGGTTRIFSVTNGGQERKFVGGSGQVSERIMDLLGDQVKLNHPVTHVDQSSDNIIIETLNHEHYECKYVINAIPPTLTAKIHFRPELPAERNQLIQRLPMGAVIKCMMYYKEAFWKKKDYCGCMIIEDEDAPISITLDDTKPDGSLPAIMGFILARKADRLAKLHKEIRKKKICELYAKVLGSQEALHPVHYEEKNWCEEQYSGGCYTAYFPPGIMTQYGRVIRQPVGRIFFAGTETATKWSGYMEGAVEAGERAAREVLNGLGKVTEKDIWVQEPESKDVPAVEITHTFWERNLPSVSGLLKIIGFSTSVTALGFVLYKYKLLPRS

## CC(=O)NC[C@H]1CN(c2ccc(C(C)=O)cc2F)C(=O)O1
Staphylococcus aureus [1]
  MIC: 32 µg/mL (≈ 109 µM)

## O=C1O[C@@H](CO)CN1c1ccc(-c2ccc(N3CCOC3=O)nc2)c(F)c1
Staphylococcus aureus [2]
  MIC: 0.125 µg/mL (≈ 0.335 µM)

## CC(=O)NC[C@H]1CN(c2ccc(N3C=CC(=O)CC3)c(F)c2)C(=O)O1
Staphylococcus aureus [3]
  ED50: 10 mg/kg
Staphylococcus aureus [4]
  MIC: 0.5 µg/mL (≈ 1.44 µM)
[5]
  IC50: 10.9 µM

## N#Cc1ccc(-c2ccc(N3C[C@H](CO)OC3=O)cc2F)cn1
Staphylococcus aureus [2]
  MIC: 0.25 µg/mL (≈ 0.798 µM)

## N#Cc1ccc(-c2ccc(N3C[C@H](CO)OC3=O)c(F)c2F)cn1
Staphylococcus aureus [2]
  MIC: 1 µg/mL (≈ 3.02 µM)

## O=C1OCCN1c1ccc(-c2ccc(N3C[C@H](CO)OC3=O)c(F)c2F)cn1
Staphylococcus aureus [2]
  MIC: 0.5 µg/mL (≈ 1.28 µM)

## Cn1nnc(-c2ccc(-c3ccc(N4C[C@H](CO)OC4=O)c(F)c3F)cn2)n1
Staphylococcus aureus [2]
  MIC: 1 µg/mL (≈ 2.58 µM)

## CC(=O)NC[C@H]1CN(c2ccc(N3C=CC(=O)CC3)c(F)c2F)C(=O)O1
Staphylococcus aureus [2]
  MIC: 1 µg/mL (≈ 2.74 µM)
Staphylococcus aureus [3]
  ED50: 15.9 mg/kg
[5]
  IC50: > 274 µM

## CC(=O)NC[C@H]1CN(c2cc(F)c(N3C=CC(=O)CC3)c(F)c2F)C(=O)O1
Staphylococcus aureus [2]
  MIC: 2 µg/mL (≈ 5.22 µM)
Staphylococcus aureus [3]
  ED50: > 20 mg/kg

Reference: ChEMBL document CHEMBL3286113, “New potent antibacterial oxazolidinone (MRX-I) with an improved class safety profile” (J Med Chem, 2014)
